24 compounds from BindingDB's records for doi:10.1021/jm970266p (Universidad Central De Venezuela, 1997) can be followed below.

The assay deals with T1, Falcipain 2 (Plasmodium falciparum, UniProt Q9N6S8).
T1 sequence (Q9N6S8 whole entry): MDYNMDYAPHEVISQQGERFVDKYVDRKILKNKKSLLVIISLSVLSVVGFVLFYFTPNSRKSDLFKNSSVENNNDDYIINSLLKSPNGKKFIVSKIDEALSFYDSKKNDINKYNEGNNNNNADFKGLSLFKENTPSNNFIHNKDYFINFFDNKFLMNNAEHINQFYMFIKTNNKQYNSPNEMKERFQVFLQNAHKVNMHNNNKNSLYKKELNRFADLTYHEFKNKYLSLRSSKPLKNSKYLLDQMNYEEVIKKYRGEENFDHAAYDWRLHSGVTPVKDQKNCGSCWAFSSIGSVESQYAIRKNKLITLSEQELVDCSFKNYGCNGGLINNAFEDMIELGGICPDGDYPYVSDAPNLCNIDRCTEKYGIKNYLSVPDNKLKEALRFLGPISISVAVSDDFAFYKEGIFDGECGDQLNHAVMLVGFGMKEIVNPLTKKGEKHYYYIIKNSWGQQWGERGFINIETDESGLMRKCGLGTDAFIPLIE
The experiment in a line: Inhibition of falcipain activity. In a few lines:
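Soluble parasite extract containing falcipain (30 nM) preincubated 30 min at room temperature with compound (100× DMSO stocks) and 10 mM DTT in 0.1 M sodium acetate, pH 5.5. Z-Phe-Arg-AMC then added to 50 μM final. Fluorescence (ex 380, em 460 nm) followed continuously for 30 min. Rates compared with DMSO controls. Multiple concentrations tested in duplicate or triplicate; IC50 extrapolated from % control activity curves.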

The compound `COc1cccc(C2CC(=O)C3Sc4cc(F)ccc4N=C3C2)c1OC` (centres undefined) [2-(2,3-Dimethoxy-phenyl)-7-fluoro-2,3-dihydro-1H,10H-phenothiazin-4-one] displayed an IC50 of 20 µM. That is a double-digit micromolar value.
For `O=C1CC(c2ccc(Cl)cc2Cl)CC2=Nc3ccc(F)cc3SC12` (centres undefined) [2-(2,4-Dichloro-phenyl)-7-fluoro-2,3-dihydro-1H,10H-phenothiazin-4-one], the IC50 came out at 10 µM.
For `COc1ccc(C2CC(=O)C3Sc4cc(F)ccc4N=C3C2)cc1OC` (centres undefined) [2-(3,4-Dimethoxy-phenyl)-7-fluoro-2,3-dihydro-1H,10H-phenothiazin-4-one] the value was 20 µM; for `COc1ccc(C2CC(=O)C3C(=Nc4ccc(F)cc4S3(=O)=O)C2)cc1OC` (centres undefined) [2-(3,4-Dimethoxy-phenyl)-7-fluoro-5,5-dioxo-2,3,5,10-tetrahydro-1H-5lambda*6*-phenothiazin-4-one], 5 µM.
Compound `O=C1CC(c2ccc(Cl)cc2)CC2=Nc3ccc(F)cc3SC12` (centres undefined) [2-(4-Chloro-phenyl)-7-fluoro-2,3-dihydro-1H,10H-phenothiazin-4-one] had an IC50 of 5 µM.
To `O=C1CC(c2ccc(Cl)cc2)CC2=Nc3ccc(F)cc3S(=O)(=O)C12` (centres undefined) [2-(4-Chloro-phenyl)-7-fluoro-5,5-dioxo-2,3,5,10-tetrahydro-1H-5lambda*6*-phenothiazin-4-one] belongs 5 µM.
For `CC1(C)CC(=O)C2Sc3cc(Cl)ccc3N=C2C1` (centres undefined) [7-Chloro-2,2-dimethyl-2,3-dihydro-1H,10H-phenothiazin-4-one] the value was 30 µM; for `CC1(C)CC(=O)C2C(=Nc3ccc(Cl)cc3S2(=O)=O)C1` (centres undefined) [7-Chloro-2,2-dimethyl-5,5-dioxo-2,3,5,10-tetrahydro-1H-5lambda*6*-phenothiazin-4-one], 5 µM.
To `COc1cccc(C2CC(=O)C3Sc4cc(Cl)ccc4N=C3C2)c1OC` (centres undefined) [7-Chloro-2-(2,3-dimethoxy-phenyl)-2,3-dihydro-1H,10H-phenothiazin-4-one] belongs 10 µM; to `COc1cccc(C2CC(=O)C3C(=Nc4ccc(Cl)cc4S3(=O)=O)C2)c1OC` (centres undefined) [7-Chloro-2-(2,3-dimethoxy-phenyl)-5,5-dioxo-2,3,5,10-tetrahydro-1H-5lambda*6*-phenothiazin-4-one], 4 µM; to `O=C1CC(c2ccc(Cl)cc2Cl)CC2=Nc3ccc(Cl)cc3SC12` (centres undefined) [7-Chloro-2-(2,4-dichloro-phenyl)-2,3-dihydro-1H,10H-phenothiazin-4-one], 10 µM.
The compound `O=C1CC(c2ccc(Cl)cc2Cl)CC2=Nc3ccc(Cl)cc3S(=O)(=O)C12` (centres undefined) [7-Chloro-2-(2,4-dichloro-phenyl)-5,5-dioxo-2,3,5,10-tetrahydro-1H-5lambda*6*-phenothiazin-4-one] had an IC50 of 30 µM.
To `COc1ccc(C2CC(=O)C3Sc4cc(Cl)ccc4N=C3C2)cc1OC` (centres undefined) [7-Chloro-2-(3,4-dimethoxy-phenyl)-2,3-dihydro-1H,10H-phenothiazin-4-one] belongs 30 µM; to `COc1cccc(C2CC(=O)C3Sc4cc(Cl)ccc4N=C3C2)c1` (centres undefined) [7-Chloro-2-(3-methoxy-phenyl)-2,3-dihydro-1H,10H-phenothiazin-4-one], 20 µM.
To `O=C1CC(c2ccc(Cl)cc2)CC2=Nc3ccc(Cl)cc3SC12` (centres undefined) [7-Chloro-2-(4-chloro-phenyl)-2,3-dihydro-1H,10H-phenothiazin-4-one] belongs 4 µM; to `O=C1CC(c2ccc(Cl)cc2)CC2=Nc3ccc(Cl)cc3S(=O)(=O)C12` (centres undefined) [7-Chloro-2-(4-chloro-phenyl)-5,5-dioxo-2,3,5,10-tetrahydro-1H-5lambda*6*-phenothiazin-4-one], 4 µM.
To `COc1ccc(C2CC(=O)C3Sc4cc(Cl)ccc4N=C3C2)cc1` (centres undefined) [7-Chloro-2-(4-methoxy-phenyl)-2,3-dihydro-1H,10H-phenothiazin-4-one] belongs 10 µM; to `COc1ccc(C2CC(=O)C3C(=Nc4ccc(Cl)cc4S3(=O)=O)C2)cc1` (centres undefined) [7-Chloro-2-(4-methoxy-phenyl)-5,5-dioxo-2,3,5,10-tetrahydro-1H-5lambda*6*-phenothiazin-4-one], 30 µM.
As for `O=C1CC(c2ccccc2)CC2=Nc3ccc(Cl)cc3SC12` (centres undefined) [7-Chloro-2-phenyl-2,3-dihydro-1H,10H-phenothiazin-4-one], half-maximal inhibition (IC50) was put at 10 µM.
Turning to `O=C1CC(c2ccccc2)CC2=Nc3ccc(Cl)cc3S(=O)(=O)C12` (centres undefined) [7-Chloro-5,5-dioxo-2-phenyl-2,3,5,10-tetrahydro-1H-5lambda*6*-phenothiazin-4-one], inhibition was half-maximal at 4 µM (IC50).
For `CC1(C)CC(=O)C2C(=Nc3ccc(F)cc3S2(=O)=O)C1` (centres undefined) [7-Fluoro-2,2-dimethyl-5,5-dioxo-2,3,5,10-tetrahydro-1H-5lambda*6*-phenothiazin-4-one] the value was 5 µM.
For `COc1cccc(C2CC(=O)C3Sc4cc(F)ccc4N=C3C2)c1` (centres undefined) [7-Fluoro-2-(3-methoxy-phenyl)-2,3-dihydro-1H,10H-phenothiazin-4-one] the value was 20 µM; for `COc1cccc(C2CC(=O)C3C(=Nc4ccc(F)cc4S3(=O)=O)C2)c1` (centres undefined) [7-Fluoro-2-(3-methoxy-phenyl)-5,5-dioxo-2,3,5,10-tetrahydro-1H-5lambda*6*-phenothiazin-4-one], 5 µM.
To `O=C1CC(c2ccccc2)CC2=Nc3ccc(F)cc3SC12` (centres undefined) [7-Fluoro-2-phenyl-2,3-dihydro-1H,10H-phenothiazin-4-one] belongs 20 µM.
